Only some compounds are listed: those with a hit (about 1.8% of all), similar ones and a draw of the others.
TbMetRS inhib: blocks T. brucei methionyl-tRNA synthetase activity | purified T. brucei MetRS, ATP depletion, Kinase-Glo luminescence | inhibition, % at 11.9 µM | 360,000 compounds, 0.4% hits;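 active = inhibition above a per-plate cutoff of the control wells' mean inhibition plus 3 SD, cut at about 5.5% in these data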;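 note: 0% = DMSO wells median and 100% = median of wells with control inhibitor compound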
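Dosing: 11.9 µM compound single dose, 0.9% DMSO; Assay system: purified T. brucei MetRS enzyme; Measured by: Kinase-Glo luciferase luminescence reporting remaining unconsumed ATP; Schedule: 15 min plus 2 h at 25 °C.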
hiPSC survival: hiPSC single-cell survival enhancement. ATPlite luminescence; 100% = ROCK inhibitor wells, 0% = DMSO. survival enhancement, % at 20 µM. 360,000 compounds, 0.044% hits. AID 602274; in the data active = survival enhancement above about 18%;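 note: cells exposed to compounds for 16 hours before the ATP read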
SKN-1 block: C. elegans SKN-1 inhibition; C. elegans VP596 Pgst-4::GFP/RFP ratio, acrylamide-induced, 24 h; inhibition, % at 21.8 µM; 360,000 compounds, 0.49% hits; AID 624304;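 active = interference check ratio from 0.5 to 1.5 plus GFP to RFP signal ratio inhibition reaching or exceeding a fixed threshold, cut at about 30% in these data, passing the limit was not always enough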
PREPL inhibitor: human PREPL enzyme inhibition; Q4J6C6; recombinant PREPL, fluorescence polarization activity-based probe; inhibition, % at 5.96 µM; 320,000 compounds, 0.68% hits; AID 2751; in the data active = inhibition above about 43%;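 note: 0% = enzyme with DMSO and 100% = wells lacking enzyme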
MT1-MMP act inh: inhibitors of human MT1-MMP activation; P50281; HT1080 RFP-PRO-GFP cells, GFP/RFP ratio fluorescence, overnight; percent of plate control window, DMSO zero; GFP/RFP ratio change, % at 20 µM; 360,000 compounds, 0.061% hits; AID 651647;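 active = GFP/RFP ratio change of at least 30% with cell ATP level not reduced by more than half and red fluorescence within 50% of control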
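Material: RFP-PRO-GFP reporter HT1080 cells. Dosing: single-point 20 µM compound, 1% DMSO. Controls: DMSO and RFP-L50D-GFP cell wells. Timing: cells overnight before dosing, compound overnight, 37 °C, 5% CO2. Measure: GFP/RFP fluorescence ratio.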
E coli Lon inh: inhibitors of E. coli Lon protease. P0A9M0. purified E. coli Lon protease, fluorescence polarization. inhibition, % at 7.94 µM. 360,000 compounds, 0.42% hits; in the data active = inhibition above about 13%, passing the limit was not always enough;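 note: 0% = enzyme with probe and DMSO and 100% = no enzyme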
Target sequence (P0A9M0 whole entry, looked up): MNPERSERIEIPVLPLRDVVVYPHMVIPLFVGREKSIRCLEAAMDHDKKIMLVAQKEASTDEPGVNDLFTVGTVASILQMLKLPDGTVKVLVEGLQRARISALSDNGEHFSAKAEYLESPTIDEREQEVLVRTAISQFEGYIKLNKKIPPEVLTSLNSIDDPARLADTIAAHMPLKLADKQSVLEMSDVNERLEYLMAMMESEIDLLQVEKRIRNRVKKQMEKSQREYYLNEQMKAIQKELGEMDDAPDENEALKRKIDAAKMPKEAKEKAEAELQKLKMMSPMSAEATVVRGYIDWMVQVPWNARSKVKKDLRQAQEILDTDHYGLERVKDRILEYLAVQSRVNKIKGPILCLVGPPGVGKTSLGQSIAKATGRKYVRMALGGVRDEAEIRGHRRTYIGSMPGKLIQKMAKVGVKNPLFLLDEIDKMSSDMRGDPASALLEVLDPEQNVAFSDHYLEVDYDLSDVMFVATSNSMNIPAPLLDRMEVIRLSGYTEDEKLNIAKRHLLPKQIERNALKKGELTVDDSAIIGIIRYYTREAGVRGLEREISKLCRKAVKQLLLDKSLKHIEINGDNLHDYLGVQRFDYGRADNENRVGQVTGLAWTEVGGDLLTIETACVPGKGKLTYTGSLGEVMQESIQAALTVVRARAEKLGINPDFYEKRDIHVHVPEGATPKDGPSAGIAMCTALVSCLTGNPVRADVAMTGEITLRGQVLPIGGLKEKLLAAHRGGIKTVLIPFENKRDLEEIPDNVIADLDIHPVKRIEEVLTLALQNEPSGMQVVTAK
E coli Lon conf: E. coli Lon inhibition confirmation; AID 602230; purified E. coli Lon, fluorescence polarization; inhibition, % at 7.94 µM; shares compounds with E coli Lon inh; 1,400 compounds, 31% hits; in the data active = inhibition above about 16%;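 note: 0% = enzyme with probe and DMSO and 100% = no enzyme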
* marks the source's active call; other numbers are inactive results; . = no result given; + = active, no number.

SMILES | TbMetRS inhib | hiPSC survival | SKN-1 block | PREPL inhibitor | MT1-MMP act inh | E coli Lon inh | E coli Lon conf
O=C(NCc1ccc(C(F)(F)F)cc1)c1ccc(-c2ccc(F)c(F)c2)c2ccoc12 | 0 | -2 | -2 | . | 1 | -1 | .
N#CC1=C(N)C2=C(N3CCCCC3)CCCC2C1(C#N)C#N (centres undefined) | 0 | -3 | 1 | 6 | 10 | 24* | 0
O=C(COc1ccc(Cl)cc1Cl)NN=C1CCCCC1 | 0 | 1 | -3 | -3 | 2 | -2 | .
COc1ccc(S(=O)(=O)c2c(O)c3ccc(C(=O)Nc4ccccc4Cl)cc3[nH]c2=O)cc1 | 0 | 0 | 3 | 7 | 5 | 25* | 9
COc1ccc(-c2ccc(C(=O)N3CCOCC3)c3occc23)c(C)c1 | 0 | 0 | 29 | . | 8 | 23* | 0
COc1ccc(C2CC(=O)C(C=NCCCO)=C(O)C2)cc1 (centres undefined) | 0 | 2 | 26 | 5 | -13 | 44* | 42*
O=C1c2ccccc2-c2onc3ccc(N4CCCC4)c1c23 | -2 | 0 | 68 | . | -9 | 160* | -21
COc1cc(/C=C2/SC(=S)N(C)C2=O)ccc1OC(=O)c1ccco1 | 2 | -2 | 2 | 9 | -17 | -24 | .
O=[N+]([O-])c1cc(-c2ccc(/C=N/c3nc4ccccn4c3-c3ccco3)o2)ccc1Cl | 0 | -6 | 15 | 29 | 2 | 27* | 12
Cc1ccc(N2CCN(c3ccc(NCc4nc5ccccc5n4C)cc3)CC2)cc1 | -1 | 0 | 10 | 34 | -24 | 45* | 5
COc1ccc(/C=N/c2c(-c3ccco3)nc3ccccn23)cc1OC | -1 | -1 | -4 | 19 | 3 | 32* | -3
COc1ccc2[nH]c3c(c2c1)CCN1C(=O)N([C@@H](C)C(=O)NCc2ccco2)C(=O)[C@]31C | 0 | 2 | -2 | 2 | 2 | -7 | .
Clc1ccc(N2O[C@H]3C=C[C@@H]2C3)nc1 | 0 | -1 | 3 | . | -20 | 61* | 129*
C=CCn1c(CNC(=O)c2cccs2)nnc1SCc1ccc(Cl)cc1Cl | 0 | 0 | 0 | 12 | -6 | -6 | .
Cc1nc(Nc2ccc(Cl)cc2)c(C#N)c(=O)[nH]1 | 0 | -1 | 17 | 2 | 0 | 19* | 0
NC(=O)c1c(NC(=O)CSc2nnc(Cc3ccccc3)n2Cc2ccco2)sc2c1CCC2 | 0 | -3 | 5 | 17 | -3 | 22* | -6
COc1ccc(C)cc1NC(=O)CCC(=O)Nc1ccc2nc(N3CCN(C)CC3)cc(C)c2c1 | . | . | . | 10 | . | . | .
Cc1ccnc2nc(C(=O)OCC(=O)NCCc3ccccc3)nn12 | -2 | 1 | -4 | 23 | . | 3 | .
CC(C)n1c(S(=O)(=O)O)nc2ccccc21 | 0 | 5 | 1 | 0 | 0 | 14* | -1
C=CCOc1ccc(/C=C2\C(=N)N3N=C(S(=O)(=O)CC)SC3=NC2=O)cc1OC | 0 | 9 | 19 | 1 | -4 | -1 | .
CC1(C)CC(=O)C/C(=N/NC(=O)COc2ccc(Cl)cc2Cl)C1 | 0 | 0 | -11 | 11 | 1 | 25* | 7
COc1cccc(-c2cc(C(=O)Nc3c(C)nn(Cc4ccccc4)c3C)no2)c1 | 0 | 1 | 25 | 12 | -8 | 4 | .
Cc1cccc(OCc2nc(C#N)c(NCc3ccc4c(c3)OCO4)o2)c1 | 0 | 6 | -6 | -13 | 4 | -6 | .
Oc1ccccc1/C=N/c1c(-c2ccco2)nc2ccccn12 | -1 | -3 | -4 | 11 | -2 | 30* | 3
Nc1ccc2c3c(cccc13)C(=O)N(c1ccccc1)C2=O | -1 | -1 | -18 | . | -122 | + | +

Bioassay records as filed in PubChem.
